Source: publication PMC4567957 (Bioorganic & medicinal chemistry letters, 2015)
Entries after “also recorded” stand apart in the source; their conditions may differ. One block for each molecule: values may come before it. Starred links: 1 amine or outer side, 2 acyl side, 3 side chain; linkers in the order of their positions; H or OH if unused. Positions of bridges follow the written chain, without caps; N, C: chain ends. Non-standard residues stand in square brackets, D forms with d. Residues, ends and D or L forms follow the SMILES beside them. *: point of attachment. CH2CONHCH2CH2NHCOCH2 = O=C(C[*:1])NCCNC(=O)C[*:2]; Propanoyl(3,3-Ph2) = O=C(CC(c1ccccc1)c1ccccc1)*; Pyridine(2,6-diCH2) = c1cc(C[*:1])nc(C[*:2])c1; X2 = O=C(CC(c1ccccc1)(c1ccccc1)c1ccccc1)*; Dip = N[C@H](C(=O)O)C(c1ccccc1)c1ccccc1; X1 = CCCCCCCCCCCCCCCC(=O)NCCOCCOCCN*; mXylylene = c1cc(C[*:1])cc(C[*:2])c1; oXylylene = c1ccc(C[*:2])c(C[*:1])c1; NH(CH2CH2O)2CH2CH2NH2 = NCCOCCOCCN*; pXylylene = c1cc(C[*:2])ccc1C[*:1]; Mpa = O=C(O)CCS

Legend:
human ferroportin-GFP = target: T1, human ferroportin-GFP (Homo sapiens, UniProt Q9NP59); experiment: In vitro ferroportin; assay type: cell-based; details: for times less active than mHS5: versus mHS5; for bioactivity in Fpn degradation assay (in words): result in words, see Table 1
T1 sequence (Q9NP59 1-571): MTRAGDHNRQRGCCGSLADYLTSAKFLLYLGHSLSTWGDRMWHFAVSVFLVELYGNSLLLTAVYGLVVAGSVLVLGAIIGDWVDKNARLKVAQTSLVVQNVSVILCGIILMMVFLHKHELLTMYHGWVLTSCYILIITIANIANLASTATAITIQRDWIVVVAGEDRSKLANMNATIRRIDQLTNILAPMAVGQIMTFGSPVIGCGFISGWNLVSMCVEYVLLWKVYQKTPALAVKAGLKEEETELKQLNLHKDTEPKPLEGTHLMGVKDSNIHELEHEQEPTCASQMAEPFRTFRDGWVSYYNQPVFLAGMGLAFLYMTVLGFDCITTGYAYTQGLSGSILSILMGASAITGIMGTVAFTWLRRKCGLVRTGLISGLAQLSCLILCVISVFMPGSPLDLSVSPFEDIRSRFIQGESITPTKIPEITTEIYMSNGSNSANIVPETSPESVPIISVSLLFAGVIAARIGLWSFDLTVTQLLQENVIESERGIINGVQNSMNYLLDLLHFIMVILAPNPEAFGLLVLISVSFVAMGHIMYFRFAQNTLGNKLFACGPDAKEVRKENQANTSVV

[1] = Plasma stability in freshly prepared mouse plasma; assay type: in vitro ADME; details: 25 μM, 37 °C
In short: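 Test compound, from a 10 mM DMSO stock, spiked into freshly prepared mouse plasma (final 25 μM) and incubated at 37 °C. Aliquots taken at set time points were quenched in DMSO/acetonitrile (1:1) with 0.1% TFA and centrifuged (13000 rpm, 10 min). Supernatants were analysed by triple-quadrupole LC/MS against a peptide internal standard to follow remaining intact peptide over time.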

C57BL/6 mice = assay type: in vivo, mouse; details: subcutaneous, 50–200 nmoles, 24h post-injection

- times less active than mHS5 (human ferroportin-GFP): approximately 2 times
SMILES: CC(=O)N[C@H]1CSCc2ccc(cc2)CSC[C@@H](C(N)=O)NC(=O)[C@H](Cc2ccccc2)NC(=O)[C@H](CCCNC(=N)N)NC(=O)[C@H](CS)NC(=O)[C@H](CCCNC(=N)N)NC(=O)[C@@H]2CCCN2C(=O)[C@H](Cc2ccccc2)NC1=O [mHS4] (Ac-CFPRCRFC-NH2; linker 1-8 via pXylylene (inferred))

- increase in potency (4Phe→Dpa) (human ferroportin-GFP; mHS5 versus mHS15): 5 ×
SMILES: CC(=O)N[C@H]1CSCc2cccc(c2)CSC[C@@H](C(N)=O)NC(=O)[C@H](Cc2ccccc2)NC(=O)[C@H](CCCNC(=N)N)NC(=O)[C@H](CS)NC(=O)[C@H](CCCNC(=N)N)NC(=O)[C@@H]2CCCN2C(=O)[C@H](C(c2ccccc2)c2ccccc2)NC1=O [mHS15] (Ac-C[Dip]PRCRFC-NH2; linker 1-8 via mXylylene; N-terminus and C-terminus assumed)

- times more active than mHS22 (human ferroportin-GFP; versus AcNH-containing mHS22): approximately 2 times
SMILES: N=C(N)NCCC[C@@H]1NC(=O)[C@H](CS)NC(=O)[C@H](CCCNC(=N)N)NC(=O)[C@@H]2CCCN2C(=O)[C@H](C(c2ccccc2)c2ccccc2)NC(=O)CCSCc2cccc(c2)CSC[C@@H](C(=O)NCCOCCOCCN)NC(=O)[C@H](Cc2ccccc2)NC1=O [mHS23] ([Mpa][Dip]PRCRFC-{NH(CH2CH2O)2CH2CH2NH2}; linker 1-8 via mXylylene (inferred))

- bioactivity in Fpn degradation assay (in words) (human ferroportin-GFP): inactive
SMILES: CC(=O)N[C@H]1CSCc2cccc(n2)CSC[C@@H](C(N)=O)NC(=O)[C@H](Cc2ccccc2)NC(=O)[C@H](CCCNC(=N)N)NC(=O)[C@H](CS)NC(=O)[C@H](CCCNC(=N)N)NC(=O)[C@@H]2CCCN2C(=O)[C@H](Cc2ccccc2)NC1=O [mHS7] (Ac-CFPRCRFC-NH2; linker 1-8 via Pyridine(2,6-diCH2); N-terminus and C-terminus assumed)

- times less active than mHS5 (human ferroportin-GFP): approximately 2 times
SMILES: CC(=O)N[C@H]1CSCc2ccccc2CSC[C@@H](C(N)=O)NC(=O)[C@H](Cc2ccccc2)NC(=O)[C@H](CCCNC(=N)N)NC(=O)[C@H](CS)NC(=O)[C@H](CCCNC(=N)N)NC(=O)[C@@H]2CCCN2C(=O)[C@H](Cc2ccccc2)NC1=O [mHS6] (Ac-CFPRCRFC-NH2; linker 1-8 via oXylylene; N-terminus and C-terminus assumed)

Second part, the molecule before the results:

SMILES: CC(=O)N[C@@H](CS)C(=O)N[C@@H](Cc1ccccc1)C(=O)N1CCC[C@H]1C(=O)N[C@@H](CCCNC(=N)N)C(=O)N[C@@H](CS)C(=O)N[C@@H](CCCNC(=N)N)C(=O)N[C@@H](Cc1ccccc1)C(=O)N[C@@H](CS)C(N)=O [mHS1] (Ac-CFPRCRFC-NH2; N-terminus and C-terminus assumed)
- EC50 (human ferroportin-GFP): > 600 nM
- time within which degraded in plasma [1]: ≤ 6 h

SMILES: CC(=O)N[C@H]1CSCC(=O)NCCNC(=O)CSC[C@@H](C(N)=O)NC(=O)[C@H](Cc2ccccc2)NC(=O)[C@H](CCCNC(=N)N)NC(=O)[C@H](CS)NC(=O)[C@H](CCCNC(=N)N)NC(=O)[C@@H]2CCCN2C(=O)[C@H](Cc2ccccc2)NC1=O [mHS2] (Ac-CFPRCRFC-NH2; linker 1-8 via CH2CONHCH2CH2NHCOCH2; N-terminus and C-terminus assumed)
- bioactivity in Fpn degradation assay (in words) (human ferroportin-GFP): inactive

SMILES: CCCCCCCCCCCCCCCC(=O)NCCOCCOCCNC(=O)[C@@H]1CSCc2cccc(c2)CSC[C@H](NC(=O)CC(c2ccccc2)c2ccccc2)C(=O)N[C@@H](CCCNC(=N)N)C(=O)N[C@@H](CS)C(=O)N[C@@H](CCCNC(=N)N)C(=O)N[C@@H](Cc2ccccc2)C(=O)N1 [mHS26] ({Propanoyl(3,3-Ph2)}-CRCRFC-X1; linker 1-6 via mXylylene; N-terminus and C-terminus assumed)
- fold less potent than parental minihepcidin PR73 (human ferroportin-GFP; ratio of EC50 versus PR73): 12.5 ×
- in vivo activity (decrease in serum iron) (C57BL/6 mice): no desired biological effect; also recorded: no in vivo potency
- plasma stability compared with PR73 [1]: slightly more resistant to plasma driven degradation

SMILES: N=C(N)NCCC[C@@H]1NC(=O)[C@@H](NC(=O)CC(c2ccccc2)(c2ccccc2)c2ccccc2)CSCc2cccc(c2)CSC[C@@H](C(N)=O)NC(=O)[C@H](Cc2ccccc2)NC(=O)[C@H](CCCNC(=N)N)NC(=O)[C@H](CS)NC1=O [mHS19] (X2-CRCRFC-NH2; linker 1-6 via mXylylene; C-terminus assumed)
- EC50 (human ferroportin-GFP): ~100 nM
- fold less potent than mHS15 (human ferroportin-GFP; versus mHS15): approximately 2 ×

SMILES: CCCCCCCCCCCCCCCCNC(=O)CN(CC(N)=O)C(=O)CCCCCNC(=O)[C@@H]1CSCc2cccc(c2)CSC[C@H](NC(C)=O)C(=O)N[C@@H](C(c2ccccc2)c2ccccc2)C(=O)N2CCC[C@H]2C(=O)N[C@@H](CCCNC(=N)N)C(=O)N[C@@H](CS)C(=O)N[C@@H](CCCNC(=N)N)C(=O)N[C@@H](Cc2ccccc2)C(=O)N1 [mHS17]
- in vivo activity (decrease in serum iron) (C57BL/6 mice): no desired biological effect; also recorded: no in vivo potency
